Values after ≈ are worked out from the molar mass of the structure shown.
Tests used:
[1] = test system: Mus musculus; assay: Hypolipidemic activity in Swiss albino mouse assessed as decrease in plasma triglyceride level at 50 mg/kg, po administered daily for 8 days measured on day 9 by spectrophotometry relative to control; assay type: functional; set-up: scale not given: the % may be the effect or the level left
Summary of the method: (§1)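 Male Swiss albino mice (moderately hypertriglyceridemic model) dosed by oral gavage at 50 mg/kg body weight once daily for 8 days; plasma triglyceride and total cholesterol measured. Percent change calculated relative to vehicle-treated control group; mean ± SE, n = 10 mice per group.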

[2] = Aqueous solubility of the compound in 0.1 M boric acid buffer at pH 9.0 after 4 hrs by HPLC method; assay type: physicochemical
[3] = test system: Mus musculus; assay: Hypolipidemic activity in Swiss albino mouse assessed as decrease in plasma total cholesterol level at 50 mg/kg, po administered daily for 8 days measured on day 9 by spectrophotometry relative to control; assay type: functional; set-up: scale not given: the % may be the effect or the level left; summary of the method: as §1
[4] = Aqueous solubility of the compound in 0.1 M citric acid buffer at pH 3.0 after 4 hrs by HPLC method; assay type: physicochemical; settings: pH 3, 4 h
[5] = Aqueous solubility of the compound in 0.2 M phosphate buffer at pH 7.4 after 4 hrs by HPLC method; assay type: physicochemical
[6] = Octanol-buffer partition coefficient, log P of the compound at pH 7.4 by HPLC; assay type: physicochemical
Summary of the method: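 Partition coefficient determined by HPLC in an octanol–buffer system at pH 7.4, 25 °C.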

[7] = Aqueous solubility of the compound in 0.1 M phosphate buffer at pH 5.2 after 4 hrs by HPLC method; assay type: physicochemical
[8] = Aqueous solubility of the compound in 0.2 M hydrochloric acid buffer at pH 1.0 after 4 hrs by HPLC method; assay type: physicochemical
[9] = test system: Mus musculus; assay: Hypolipidemic activity in Swiss albino mouse assessed as change in plasma total cholesterol level at 50 mg/kg, po administered daily for 8 days measured on day 9 by spectrophotometry relative to control; assay type: functional; summary of the method: as §1

SMILES	Activity [1]	solubility at 4 h [2]	Activity [3]	solubility [4]	solubility at 4 h [5]	logD [6]	solubility at 4 h [7]	solubility ([8]; buffer, pH 1, 4 h)	Activity [9]	solubility at 4 h ([8]; 0.2 M hydrochloric acid buffer, pH 1)
CC(C)OC(=O)OCOC(=O)C(C)(C)Oc1ccc(C(=O)c2ccc(Cl)cc2)cc1	33.1%	6 ng/mL (≈ 13.8 nM)	7.2%	2 ng/mL (≈ 4.6 nM)	2 ng/mL (≈ 4.6 nM)	4.91	2 ng/mL (≈ 4.6 nM)			
CC(C)(Oc1ccc(C(=O)c2ccc(Cl)cc2)cc1)C(=O)OCCN1CCOCC1	27.6%	4800 ng/mL (≈ 11100 nM)	2.4%	15 ng/mL (≈ 34.7 nM)	1920 ng/mL (≈ 4450 nM)	3.5	38000 ng/mL (≈ 88000 nM)	5 ng/mL (≈ 11.6 nM)		
CC(=O)OC(C)OC(=O)C(C)(C)Oc1ccc(C(=O)c2ccc(Cl)cc2)cc1 (centres undefined)	33.1%	3 ng/mL (≈ 7.41 nM)			2 ng/mL (≈ 4.94 nM)	4.65	3 ng/mL (≈ 7.41 nM)		-3.5%	
CC(C)OC(=O)C(C)(C)Oc1ccc(C(=O)c2ccc(Cl)cc2)cc1 [FENOFIBRATE]	48.6%		5.5%			4.78				
Cc1oc(=O)oc1COC(=O)C(C)(C)Oc1ccc(C(=O)c2ccc(Cl)cc2)cc1	27.2%	4 ng/mL (≈ 9.28 nM)	11.2%	2 ng/mL (≈ 4.64 nM)	2 ng/mL (≈ 4.64 nM)	4.35	3 ng/mL (≈ 6.96 nM)			230 ng/mL (≈ 534 nM)
CC(C)(C)C(=O)OCOC(=O)C(C)(C)Oc1ccc(C(=O)c2ccc(Cl)cc2)cc1	45%	1 ng/mL (≈ 2.31 nM)	9%		2 ng/mL (≈ 4.62 nM)	4.7	1 ng/mL (≈ 2.31 nM)			
CC(C)OC(=O)OC(C)OC(=O)C(C)(C)Oc1ccc(C(=O)c2ccc(Cl)cc2)cc1 (centres undefined)	47%	22 ng/mL (≈ 49 nM)	7.7%		1 ng/mL (≈ 2.23 nM)	5.43	1 ng/mL (≈ 2.23 nM)			
